# Reference: ChEMBL document CHEMBL5357044, “Discovery of a dual-acting inhibitor of interleukin-1β and STATs for the treatment of inflammatory bowel disease” (RSC Med Chem, 2024)
# Activity calls are given as the source filed them. The calls are words filed in the database; no cut-off is given here.
# Legend:
# [1] = molecular target: NACHT, LRR and PYD domains-containing protein 3 (Mus musculus, UniProt Q8R4B8); assay: Inhibition of NLRP3 inflammasome activation in mouse J774.A1 cells assessed as reduction in LPS-stimulated IL-1beta level pretreated for 1 hr followed by nigericin treatment for 1 hr by ELISA; type: cell-based
# In short: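 J774A.1 cells (DMEM, 10% FBS) primed with LPS 1 μg mL−1 for 5 h, compound 1 h, then nigericin 10 μM for 1 h. Supernatant IL-1β by ELISA; IC50 from three separate determinations.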
# Mus musculus [2] = assay: Anti-colitis activity against DSS-induced ulcerative colitis mouse model assessed as increase in colon length at 10 mg/kg/day, po treated for 9 days; type: functional, organism-based; details: time 9.0 day
# In short: (§1)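 DSS colitis: 2.5% DSS in drinking water days 1–7, water days 8–9. Salicylazosulfapyridine given daily by intragastric gavage, 10 mg kg−1. Body weight and fecal blood recorded daily; colon length measured at sacrifice on day 9.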
# Mus musculus [3] = assay: Anti-colitis activity against DSS-induced ulcerative colitis mouse model assessed as decrease in hemafecia at 10 mg/kg/day, po treated for 9 days; type: functional, organism-based; details: time 9.0 day; in short: as §1
# Mus musculus [4] = assay: Anti-colitis activity against DSS-induced ulcerative colitis mouse model assessed as increase in body weight at 10 mg/kg/day, po treated for 9 days; type: functional, organism-based; details: time 9.0 day; in short: as §1
# Colon [5] = assay: Anti-colitis activity against DSS-induced ulcerative colitis mouse model assessed as increase in crypt architecture in colon tissue at 10 mg/kg/day, po for 9 days by H and E staining based analysis; type: functional, organism-based; details: time 9.0 day
# In short: (§2)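 H&E-stained colon sections (×20) scored for inflammatory cell infiltration, goblet cell depletion and crypt architecture. Samples were taken on day 9 from mice given 2.5% DSS water days 1–7 and daily intragastric SASP 10 mg kg−1.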
# Colon [6] = assay: Anti-colitis activity against DSS-induced ulcerative colitis mouse model assessed as decrease in infiltration of inflammatory cells in colon tissue at 10 mg/kg/day, po for 9 days by H and E staining based analysis; type: functional, organism-based; details: time 9.0 day; in short: as §2
# Colon [7] = assay: Anti-colitis activity against DSS-induced ulcerative colitis mouse model assessed as increase in goblet cells in colon tissue at 10 mg/kg/day, po for 9 days by H and E staining based analysis; type: functional, organism-based; details: time 9.0 day; in short: as §2
# Sequence of NACHT, LRR and PYD domains-containing protein 3 (Q8R4B8 whole entry, the tested form may be a part): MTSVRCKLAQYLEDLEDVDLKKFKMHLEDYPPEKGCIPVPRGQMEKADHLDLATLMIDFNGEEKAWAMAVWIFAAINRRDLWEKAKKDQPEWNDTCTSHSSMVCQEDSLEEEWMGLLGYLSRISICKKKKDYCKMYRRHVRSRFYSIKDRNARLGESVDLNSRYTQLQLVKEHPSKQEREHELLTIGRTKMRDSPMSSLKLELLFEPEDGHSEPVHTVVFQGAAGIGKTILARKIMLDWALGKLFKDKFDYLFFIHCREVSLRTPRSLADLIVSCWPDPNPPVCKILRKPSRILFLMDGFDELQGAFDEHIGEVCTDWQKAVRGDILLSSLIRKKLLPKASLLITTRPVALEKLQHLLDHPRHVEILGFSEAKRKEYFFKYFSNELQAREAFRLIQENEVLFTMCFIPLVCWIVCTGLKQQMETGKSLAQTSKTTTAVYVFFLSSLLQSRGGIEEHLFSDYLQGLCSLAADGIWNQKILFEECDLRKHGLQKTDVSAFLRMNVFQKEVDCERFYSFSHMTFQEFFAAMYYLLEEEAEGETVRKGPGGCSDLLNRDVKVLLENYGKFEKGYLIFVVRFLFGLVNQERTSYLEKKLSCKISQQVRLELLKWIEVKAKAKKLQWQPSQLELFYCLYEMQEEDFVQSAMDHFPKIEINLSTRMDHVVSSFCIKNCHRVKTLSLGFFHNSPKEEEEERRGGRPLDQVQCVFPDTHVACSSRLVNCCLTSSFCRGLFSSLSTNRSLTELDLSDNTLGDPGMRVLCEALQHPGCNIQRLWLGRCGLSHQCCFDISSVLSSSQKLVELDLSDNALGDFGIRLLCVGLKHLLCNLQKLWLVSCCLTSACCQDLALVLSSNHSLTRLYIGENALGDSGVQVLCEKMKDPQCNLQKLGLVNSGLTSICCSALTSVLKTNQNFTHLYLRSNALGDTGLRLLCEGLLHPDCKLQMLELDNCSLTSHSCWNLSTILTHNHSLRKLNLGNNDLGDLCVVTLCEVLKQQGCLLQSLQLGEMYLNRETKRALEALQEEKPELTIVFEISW
IC50 [1],Structure (SMILES),further results
> 50 µM,Cc1cc(/C=C/C(=O)c2ccc(C(=O)NCC(=O)Nc3ccccc3)cc2)cc(C)c1O,
> 50 µM,Cc1cc(/C=C/C(=O)c2ccc(C(=O)O)cc2)cc(C)c1O,
3.96 µM,CCNC(=O)CNC(=O)c1ccc(C(=O)/C=C/c2cc(C)c(O)c(C)c2)cc1,
3.02 µM,CNC(=O)CNC(=O)c1ccc(C(=O)/C=C/c2cc(C)c(O)c(C)c2)cc1,
3.37 µM,Cc1cc(/C=C/C(=O)c2ccc(C(=O)N[C@@H](Cc3ccccc3)C(=O)O)cc2)cc(C)c1O,
1.09 µM,COC(=O)[C@H](Cc1ccccc1)NC(=O)c1ccc(C(=O)/C=C/c2cc(C)c(O)c(C)c2)cc1,
5.97 µM,Cc1cc(/C=C/C(=O)c2ccc(C(=O)NCC(=O)N(C)C)cc2)cc(C)c1O,
5.97 µM,Cc1cc(/C=C/C(=O)c2ccc(NC(=O)CCN(C)C)cc2)cc(C)c1O,
8.36 µM,CCOC(=O)c1ccc(C(=O)/C=C/c2cc(C)c(O)c(C)c2)cc1,
> 50 µM,Cc1cc(/C=C/C(=O)c2ccc(C(=O)NCC(=O)O)cc2)cc(C)c1O,
4.93 µM,CCOC(=O)CSc1ccc(C(=O)/C=C/c2cc(C)c(O)c(C)c2)cc1,
5.21 µM,Cc1cc(/C=C/C(=O)c2ccc3c(c2)COC32CNC2)cc(C)c1O,
3.67 µM,CSc1ccc(C(=O)/C=C/c2cc(C)c(O)c(C)c2)cc1,
27.1 µM,CCN(CC)C(=S)Sc1ccc(C(=O)/C=C/c2cc(C)c(O)c(C)c2)cc1,
1.08 µM,COC(=O)CNC(=O)c1ccc(C(=O)/C=C/c2cc(C)c(O)c(C)c2)cc1,
3.8 µM,CCN(CC)C(=S)SCCC(=O)Nc1ccc(C(=O)/C=C/c2cc(C)c(O)c(C)c2)cc1,
1.57 µM,CSc1ccc(C(=O)/C=C/c2cc(O)cc(O)c2)cc1,
,O=C(O)c1cc(/N=N/c2ccc(S(=O)(=O)Nc3ccccn3)cc2)ccc1O,Activity (Mus musculus [2]): Active; Activity (Mus musculus [3]): inactive; Activity (Mus musculus [4]): inactive; Activity (Colon [5]): Active; Activity (Colon [6]): Active; Activity (Colon [7]): Active
14.4 µM,COc1ccc(C(=O)/C=C/c2cc(C)c(O)c(C)c2)cc1,
3.01 µM,COC(=O)C1(C(=O)Nc2ccc(C(=O)/C=C/c3cc(C)c(O)c(C)c3)cc2)CC1,
5.95 µM,CCN(CC)C(=O)CNC(=O)c1ccc(C(=O)/C=C/c2cc(C)c(O)c(C)c2)cc1,
